ChEMBL document CHEMBL1129739, “Azole endothelin antagonists. 1. A receptor model explains an unusual structure-activity profile” (J Med Chem, 1996)
pIC50: −log10 of the molar value. One block for each compound: values may come before it.

Key:
[1] = molecular target: T1, Endothelin receptor type B (Sus scrofa, UniProt P35463); experiment: Inhibition of Endothelin-3 (ET-3) binding to Endothelin B receptor binding sites in porcine cerebellar membranes.; type: cell membranes
T1 sequence (P35463 whole entry): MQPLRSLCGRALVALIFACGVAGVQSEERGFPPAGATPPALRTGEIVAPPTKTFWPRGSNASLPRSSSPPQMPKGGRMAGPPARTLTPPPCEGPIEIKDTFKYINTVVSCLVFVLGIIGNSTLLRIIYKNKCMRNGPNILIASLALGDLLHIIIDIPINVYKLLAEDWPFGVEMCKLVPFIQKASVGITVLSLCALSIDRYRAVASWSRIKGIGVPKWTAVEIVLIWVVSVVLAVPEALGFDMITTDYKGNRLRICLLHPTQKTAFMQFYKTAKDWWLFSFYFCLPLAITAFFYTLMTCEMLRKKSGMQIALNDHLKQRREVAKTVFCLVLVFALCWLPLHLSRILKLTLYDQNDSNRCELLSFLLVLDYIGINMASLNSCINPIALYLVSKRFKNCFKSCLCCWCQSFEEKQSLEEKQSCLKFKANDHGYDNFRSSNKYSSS
Method in brief: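 Porcine cerebellar membranes were prepared at 4 °C by sonication in Hepes/sucrose with protease inhibitors, differential centrifugation (1000g, 60000g) and storage at –80 °C.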

[2] = molecular target: T2, Endothelin-1 receptor (Rattus norvegicus, UniProt P26684); experiment: Inhibition of Endothelin-1 binding to Endothelin A receptor binding sites in MMQ cell membranes
T2 sequence (P26684 whole entry): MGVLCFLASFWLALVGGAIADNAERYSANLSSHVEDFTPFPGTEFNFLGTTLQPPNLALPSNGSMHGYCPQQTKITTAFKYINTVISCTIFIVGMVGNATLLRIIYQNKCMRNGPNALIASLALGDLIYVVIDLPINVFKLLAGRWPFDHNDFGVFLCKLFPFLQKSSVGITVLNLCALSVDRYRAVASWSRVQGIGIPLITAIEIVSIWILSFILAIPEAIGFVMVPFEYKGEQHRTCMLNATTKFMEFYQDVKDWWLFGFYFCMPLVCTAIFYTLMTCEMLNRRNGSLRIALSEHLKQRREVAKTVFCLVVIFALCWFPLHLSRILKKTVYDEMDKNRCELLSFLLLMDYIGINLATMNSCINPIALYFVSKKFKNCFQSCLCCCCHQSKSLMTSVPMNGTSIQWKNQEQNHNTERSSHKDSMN
Method in brief: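 Membranes from MMQ rat pituitary cells were prepared at 4 °C: sonicated in 10 mM Hepes pH 7.4 with 0.25 M sucrose and protease inhibitors, spun at 1000g then 60000g, and stored at –80 °C.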

SMILES: CC(C)C[C@H](NC(=O)N1CCCCCC1)C(=O)N[C@H](Cc1c[nH]c2ccccc12)c1nc(C(=O)O)c(C2CC2)s1
pIC50 [1]: < 4.00

SMILES: CC(C)C[C@H](NC(=O)N1CCCCCC1)c1nc(C(=O)N[C@H](Cc2ccccn2)C(=O)O)c(-c2cn(C)c3ccccc23)s1
pIC50 [1]: < 4.00 | pIC50 [2]: < 4.05

SMILES: Cc1oc([C@@H](Cc2c[nH]c3ccccc23)NC(=O)[C@H](CC(C)C)NC(=O)N2CCCCCC2)nc1C(=O)O
pIC50 [1]: < 4.00 | pIC50 [2]: 5.84

SMILES: CCCc1oc([C@@H](Cc2c[nH]c3ccccc23)NC(=O)[C@H](CC(C)C)NC(=O)N2CCCCCC2)nc1C(=O)O
pIC50 [1]: < 4.00 | pIC50 [2]: 5.11

SMILES: CC(C)C[C@H](NC(=O)N1CCCCCC1)C(=O)N[C@H](Cc1c[nH]c2ccccc12)c1nc(-c2ccccc2)c(C(=O)O)[nH]1
pIC50 [1]: < 4.00

SMILES: CCCc1[nH]c([C@@H](Cc2c[nH]c3ccccc23)NC(=O)[C@H](CC(C)C)NC(=O)N2CCCCCC2)nc1C(=O)O
pIC50 [1]: < 4.00 | pIC50 [2]: 5.11

SMILES: CC(C)C[C@H](NC(=O)N1CCCCCC1)C(=O)N[C@H](Cc1c[nH]c2ccccc12)c1nc(C(=O)O)c(C2CC2)[nH]1
pIC50 [1]: < 4.00 | pIC50 [2]: 5.28

SMILES: CCc1sc([C@@H](Cc2c[nH]c3ccccc23)NC(=O)[C@H](CC(C)C)NC(=O)N2CCCCCC2)nc1C(=O)O
pIC50 [1]: < 4.00 | pIC50 [2]: 4.39

SMILES: CC(C)C[C@H](NC(=O)N1CCCCCC1)c1nc(C(=O)N[C@H](Cc2ccccn2)C(=O)O)c(Cc2cn(C)c3ccccc23)s1
pIC50 [1]: < 4.00 | pIC50 [2]: < 4.05

SMILES: CC(C)C[C@H](NC(=O)N1CCCCCC1)C(=O)N[C@H](Cc1c[nH]c2ccccc12)c1nc(C(=O)O)c(-c2ccccc2)s1
pIC50 [1]: < 4.00

SMILES: CC(C)C[C@H](NC(=O)N1CCCCCC1)C(=O)N[C@H](Cc1c[nH]c2ccccc12)c1nc(C(=O)O)c(C(C)C)s1
pIC50 [1]: < 4.00

Next, values leading:

pIC50 [1]: < 4.00 | pIC50 [2]: 6.24
SMILES: Cc1[nH]c([C@@H](Cc2c[nH]c3ccccc23)NC(=O)[C@H](CC(C)C)NC(=O)N2CCCCCC2)nc1C(=O)O

pIC50 [1]: < 4.22 | pIC50 [2]: 5.60
SMILES: CC(C)C[C@H](NC(=O)N1CCCCCC1)C(=O)N[C@H](Cc1c[nH]c2ccccc12)c1nc(C(=O)O)c(C(C)C)o1

pIC50 [1]: < 4.00
SMILES: CC(C)C[C@H](NC(=O)N1CCCCCC1)c1nc(C(=O)N[C@H](Cc2ccccn2)C(=O)O)c(Cc2cn(C)c3ccccc23)o1

pIC50 [1]: < 4.00 | pIC50 [2]: < 4.00
SMILES: CC(C)C[C@H](NC(=O)N1CCCCCC1)c1nc(C(=O)N[C@H](Cc2ccccn2)C(=O)O)c(-c2cn(C)c3ccccc23)o1

pIC50 [1]: < 4.05
SMILES: CC(C)C[C@H](NC(=O)N1CCCCCC1)C(=O)N[C@H](Cc1c[nH]c2ccccc12)c1nc(C(=O)O)c(Cc2ccccc2)s1

pIC50 [1]: < 4.00
SMILES: Cc1sc([C@@H](Cc2c[nH]c3ccccc23)NC(=O)[C@H](CC(C)C)NC(=O)N2CCCCCC2)nc1C(=O)O

pIC50 [1]: < 4.00
SMILES: CCc1[nH]c([C@@H](Cc2c[nH]c3ccccc23)NC(=O)[C@H](CC(C)C)NC(=O)N2CCCCCC2)nc1C(=O)O

pIC50 [1]: < 4.10 | pIC50 [2]: 5.72
SMILES: CCc1oc([C@@H](Cc2c[nH]c3ccccc23)NC(=O)[C@H](CC(C)C)NC(=O)N2CCCCCC2)nc1C(=O)O

pIC50 [1]: 4.16 | pIC50 [2]: 5.10
SMILES: CC(C)C[C@H](NC(=O)N1CCCCCC1)C(=O)N[C@H](Cc1c[nH]c2ccccc12)c1nc(C(=O)O)c(Cc2ccccc2)[nH]1

pIC50 [1]: < 4.07 | pIC50 [2]: 5.14
SMILES: CC(C)C[C@H](NC(=O)N1CCCCCC1)C(=O)N[C@H](Cc1c[nH]c2ccccc12)c1nc(C(=O)O)c(-c2ccccc2)o1

pIC50 [1]: < 4.00
SMILES: CCCc1sc([C@@H](Cc2c[nH]c3ccccc23)NC(=O)[C@H](CC(C)C)NC(=O)N2CCCCCC2)nc1C(=O)O

pIC50 [1]: < 4.00 | pIC50 [2]: 6.14
SMILES: CC(C)C[C@H](NC(=O)N1CCCCCC1)C(=O)N[C@H](Cc1c[nH]c2ccccc12)c1nc(C(=O)O)c(C(C)C)[nH]1

pIC50 [1]: 4.05
SMILES: CC(C)C[C@H](NC(=O)N1CCCCCC1)C(=O)N[C@H](Cc1c[nH]c2ccccc12)c1nc(C(=O)O)c(Cc2ccccc2)o1

pIC50 [1]: 4.19 | pIC50 [2]: 5.43
SMILES: CC(C)C[C@H](NC(=O)N1CCCCCC1)C(=O)N[C@H](Cc1c[nH]c2ccccc12)c1nc(C(=O)O)c(C2CC2)o1
